Laboratory results taken from ChEMBL document CHEMBL3632511, “Oxopyrido[2,3-d]pyrimidines as Covalent L858R/T790M Mutant Selective Epidermal Growth Factor Receptor (EGFR) Inhibitors” (ACS Med Chem Lett, 2015).

Key:
Mus musculus = assay: In vivo inhibition of EGFR L858R/T790M double mutant phosphorylation in human NCI-H1975 cells xenografted in athymic nude mouse at 30 mg/kg, po measured at 4 hrs by mesoscale multiplex assay relative to control; type: functional
Procedure, shortened: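 Female athymic nude mice carried matrigel plugs holding 5 x 10⁶ H1975 cells, n = 3 per group. Control or compound given at 30 mg/kg po. Plugs and plasma taken 4 h after dosing. p-EGFR in plug measured by quantitative MSD assay, given as % p-EGFR/PRAS40 vs control.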

A-431 = assay: Cytotoxicity against human A431 cells expressing wild-type EGFR assessed as inhibition of cell proliferation after 72 hrs by CellTiter-Glo assay; type: cell-based; conditions: A-431, 72 h
NCI-H1975 = assay: Cytotoxicity against human NCI-H1975 cells harboring EGFR L858R/T790M double mutant assessed as inhibition of cell proliferation after 72 hrs by CellTiter-Glo assay; type: functional, cell-based; conditions: NCI-H1975, 72 h
[1] = Cytotoxicity against human HCC827 cells harboring EGFR 746 to 750 deletion mutant assessed as inhibition of cell proliferation after 72 hrs by CellTiter-Glo assay; type: functional, cell-based; conditions: HCC827, 72 h
[2] = molecular target: T1, Epidermal growth factor receptor (Homo sapiens, UniProt P00533); assay: Binding affinity to wild type EGFR (unknown origin)
[3] = molecular target: T2, Epidermal growth factor receptor (Homo sapiens, UniProt P00533, L858R/T790M); assay: Binding affinity to EGFR T790M/L858R double mutant (unknown origin); type: protein assay
[4] = Selectivity ratio of IC50 for human A431 cells expressing wild-type EGFR to IC50 for human HCC827 cells harboring EGFR 746 to 750 deletion mutant; type: ADME, cell-based
[5] = Selectivity ratio of IC50 for wild type EGFR phosphorylation in human A431 cells to IC50 for EGFR L858R/T790M double mutant phosphorylation in human NCI-H1975 cells; type: ADME, cell-based
[6] = AUC (0 to infinity) in Sprague-Dawley rat at 10 mg/kg, po; type: ADME, organism-based; parameters: dose 10 mg/kg, route oral, time infinity; conditions: Sprague-Dawley, in vivo
Procedure, shortened: (§1)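 Male Sprague Dawley rats, 3 animals per route; mean values. IV dose 1 mg/kg as a DMSO solution. Oral dose 10 mg/kg, in one of three vehicles by compound: 1% Pluronic F68/2% HPMC/15% HPBCD/82% water–methanesulfonic acid pH 4.5; 20% HPBCD/80% water–methanesulfonic acid pH 4.0; or 1% Pluronic F68/2% HPMC/97% water–methanesulfonic acid pH 4.0.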

[7] = Clearance in Sprague-Dawley rat at 1 mg/kg, iv; type: ADME, organism-based; conditions: Sprague-Dawley, in vivo; procedure, shortened: as §1
[8] = Selectivity ratio of IC50 for wild type EGFR phosphorylation in human A431 cells to IC50 for EGFR 746 to 750 deletion mutant phosphorylation in human HCC827 cells; type: ADME, cell-based
[9] = Oral bioavailability in Sprague-Dawley rat at 10 mg/kg; type: ADME, organism-based; conditions: Sprague-Dawley, in vivo; procedure, shortened: as §1
[10] = molecular target: Epidermal growth factor receptor (Homo sapiens, UniProt P00533, 746-750DEL); assay: Inhibition of EGFR 746 to 750 deletion mutant phosphorylation in human HCC827 cells after 60 mins by mesoscale multiplex assay; type: cell-based
[11] = Volume of distribution at steady state in Sprague-Dawley rat at 1 mg/kg, iv; type: ADME, organism-based; conditions: in vivo, read-out: Vdss; procedure, shortened: as §1
[12] = molecular target: T1, Epidermal growth factor receptor; assay: Inhibition of wild type EGFR phosphorylation in human A431 cells after 60 mins by mesoscale multiplex assay; type: cell-based, A-431
[13] = Selectivity ratio of IC50 for human A431 cells expressing wild-type EGFR to IC50 for human NCI-H1975 cells harboring EGFR L858R/T790M double mutant; type: ADME, cell-based
[14] = Half life in Sprague-Dawley rat at 1 mg/kg, iv; type: ADME, organism-based; conditions: in vivo; procedure, shortened: as §1
[15] = molecular target: T2, Epidermal growth factor receptor; assay: Inhibition of EGFR L858R/T790M double mutant phosphorylation in human NCI-H1975 cells after 60 mins by mesoscale multiplex assay; type: cell-based
Rattus norvegicus = species on record: Rattus norvegicus; assay: Hepatobiliary toxicity in Sprague-Dawley rat measured for 4 days; type: organism-based; conditions: in vivo, 96 h

T2 sequence (P00533 25-1210 T790M/L858R limits assumed): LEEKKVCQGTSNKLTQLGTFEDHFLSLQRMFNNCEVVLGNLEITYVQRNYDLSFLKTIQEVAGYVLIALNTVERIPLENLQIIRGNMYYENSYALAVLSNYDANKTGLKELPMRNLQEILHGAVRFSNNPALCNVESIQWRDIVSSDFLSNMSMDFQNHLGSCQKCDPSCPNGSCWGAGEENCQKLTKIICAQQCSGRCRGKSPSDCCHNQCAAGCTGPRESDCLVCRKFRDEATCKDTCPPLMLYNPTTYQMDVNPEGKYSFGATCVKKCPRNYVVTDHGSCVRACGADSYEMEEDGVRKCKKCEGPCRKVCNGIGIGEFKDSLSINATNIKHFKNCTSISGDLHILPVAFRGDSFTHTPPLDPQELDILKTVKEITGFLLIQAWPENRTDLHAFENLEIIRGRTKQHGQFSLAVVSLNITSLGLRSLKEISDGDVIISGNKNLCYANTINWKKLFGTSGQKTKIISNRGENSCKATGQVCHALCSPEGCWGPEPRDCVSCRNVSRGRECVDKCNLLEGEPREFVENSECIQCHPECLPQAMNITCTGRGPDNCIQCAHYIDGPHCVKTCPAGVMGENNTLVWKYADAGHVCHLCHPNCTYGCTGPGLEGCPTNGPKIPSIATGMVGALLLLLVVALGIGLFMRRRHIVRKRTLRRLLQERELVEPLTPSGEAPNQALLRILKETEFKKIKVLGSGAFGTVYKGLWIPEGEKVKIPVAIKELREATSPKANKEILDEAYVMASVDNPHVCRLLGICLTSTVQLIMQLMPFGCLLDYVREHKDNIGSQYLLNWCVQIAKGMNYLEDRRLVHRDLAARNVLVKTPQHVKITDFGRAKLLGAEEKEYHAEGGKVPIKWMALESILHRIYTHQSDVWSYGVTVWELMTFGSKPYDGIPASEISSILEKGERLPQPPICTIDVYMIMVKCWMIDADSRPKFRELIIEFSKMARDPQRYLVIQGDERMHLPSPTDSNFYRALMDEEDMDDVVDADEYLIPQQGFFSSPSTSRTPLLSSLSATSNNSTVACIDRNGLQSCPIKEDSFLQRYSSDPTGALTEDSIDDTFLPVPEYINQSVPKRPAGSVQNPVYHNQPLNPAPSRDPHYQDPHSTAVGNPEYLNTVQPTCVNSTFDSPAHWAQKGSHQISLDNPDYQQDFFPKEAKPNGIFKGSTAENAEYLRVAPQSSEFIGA
T1 sequence (P00533 whole entry): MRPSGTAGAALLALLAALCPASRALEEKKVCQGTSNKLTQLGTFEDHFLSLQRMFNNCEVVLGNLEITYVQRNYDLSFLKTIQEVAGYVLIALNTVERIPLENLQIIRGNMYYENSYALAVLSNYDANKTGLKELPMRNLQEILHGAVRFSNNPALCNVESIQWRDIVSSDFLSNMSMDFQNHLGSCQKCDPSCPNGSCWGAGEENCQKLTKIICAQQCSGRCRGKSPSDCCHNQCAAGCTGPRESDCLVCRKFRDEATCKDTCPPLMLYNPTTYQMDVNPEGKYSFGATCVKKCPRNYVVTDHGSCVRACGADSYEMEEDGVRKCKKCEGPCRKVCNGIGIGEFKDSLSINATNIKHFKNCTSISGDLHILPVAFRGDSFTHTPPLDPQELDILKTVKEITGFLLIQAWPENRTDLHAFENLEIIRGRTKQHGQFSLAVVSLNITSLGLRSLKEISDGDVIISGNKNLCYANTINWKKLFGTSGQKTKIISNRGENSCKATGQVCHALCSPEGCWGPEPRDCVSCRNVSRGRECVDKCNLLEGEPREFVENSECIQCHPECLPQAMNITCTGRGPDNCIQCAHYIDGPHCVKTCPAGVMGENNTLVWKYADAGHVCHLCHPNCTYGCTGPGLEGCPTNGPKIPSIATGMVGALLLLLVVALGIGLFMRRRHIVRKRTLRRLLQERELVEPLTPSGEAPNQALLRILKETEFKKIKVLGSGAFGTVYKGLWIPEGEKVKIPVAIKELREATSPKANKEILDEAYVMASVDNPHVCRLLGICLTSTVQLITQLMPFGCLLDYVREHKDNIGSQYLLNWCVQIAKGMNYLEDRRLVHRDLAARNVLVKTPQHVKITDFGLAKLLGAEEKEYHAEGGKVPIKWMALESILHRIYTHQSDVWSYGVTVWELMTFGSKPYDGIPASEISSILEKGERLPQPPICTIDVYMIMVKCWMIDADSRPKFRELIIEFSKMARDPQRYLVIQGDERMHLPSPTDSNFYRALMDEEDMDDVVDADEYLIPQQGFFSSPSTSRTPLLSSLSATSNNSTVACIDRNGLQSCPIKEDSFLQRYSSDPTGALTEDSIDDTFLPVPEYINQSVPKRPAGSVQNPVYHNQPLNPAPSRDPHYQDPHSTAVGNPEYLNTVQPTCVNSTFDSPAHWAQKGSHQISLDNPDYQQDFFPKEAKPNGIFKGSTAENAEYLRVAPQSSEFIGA
Epidermal growth factor receptor (Homo sapiens, UniProt P00533, 746-750DEL), sequence (P00533 whole entry, looked up, stated change not applied): as the sequence (P00533 whole entry) above

C=CC(=O)Nc1cccc(-n2c(=O)cc(C)c3cnc(Nc4ccc(N5CCN(C)CC5)cc4)nc32)c1
inhibition in vivo at 30 mg/kg (Mus musculus): 5%
IC50 (A-431): > 3000 nM
IC50 (NCI-H1975): 4 nM
IC50 [1]: 7 nM

C=CC(=O)Nc1cccc(-n2c3nc(Nc4ccc(N5CCC(N(C)C)CC5)cc4OC)ncc3c(=O)n3ccnc23)c1
Kd [2]: 310 nM
Kd [3]: 2.6 nM

C=CC(=O)Nc1cccc(-n2c(=O)cc(C)c3cnc(Nc4ccc(C5CCN(C)CC5)cc4OC)nc32)c1
IC50 (NCI-H1975): 4 nM
IC50 [1]: 33 nM

C=CC(=O)Nc1cccc(-n2c(=O)cc(C)c3cnc(Nc4ccc(N5CCN(C)CC5)cc4OC)nc32)c1
Ratio IC50 [4]: > 100
Ratio IC50 [5]: 100
AUC(0-inf) [6]: 0.18 µM·h
clearance [7]: 177 mL/min/kg
inhibition in vivo at 30 mg/kg (Mus musculus): 90%
IC50 (A-431): 1200 nM
Ratio IC50 [8]: 100
bioavailability [9]: 9.5%
IC50 (NCI-H1975): 4 nM
IC50 [10]: 12 nM
Vd [11]: 7.8 L/kg
IC50 [12]: 386 nM
Ratio IC50 [13]: > 100
half-life [14]: 3 h
IC50 [15]: 4 nM
Activity (Rattus norvegicus): Toxic
IC50 [1]: 12 nM

C=CC(=O)Nc1cccc(-n2c(=O)cc(C)c3cnc(Nc4ccc(N5CCOCC5)cc4OC)nc32)c1
IC50 (NCI-H1975): > 10000 nM

C=CC(=O)Nc1cccc(-n2c(=O)c(OC)cc3cnc(Nc4ccc(N5CCN(C)CC5)cc4OC)nc32)c1
IC50 (A-431): 201 nM
IC50 (NCI-H1975): 273 nM
IC50 [1]: 61 nM

C=CC(=O)Nc1cccc(-n2c(=O)c(OC)c(C)c3cnc(Nc4ccc(N5CCN(C)CC5)cc4OC)nc32)c1
IC50 (A-431): 1390 nM
IC50 (NCI-H1975): 10 nM
IC50 [1]: 41 nM
